Results taken from PubChem BioAssay AID624070 (Broad Institute, 2012).
Results filed as inconclusive are left out. Active and inactive are the calls of the source.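 How the source made its calls: active means fitted curve crosses -35% change at a dose up to twice the top valid dose; inconclusive means flat fit showing 30 to 70% drop, or poor fit; inactive means the rest, including rises or flat curves.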

Experiment: P. aeruginosa growth delay under iron chelation, dose response, whole organism, absorbance 405 nm, EDDHA, dry powder, set 5 (AID 624070)
Conditions: P. aeruginosa ATCC 15692 + EDDHA, A405, 24-30 h; series mostly up to 120 µM; activity change, negative = inhibition: at the top concentration
Outline: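 material = Pseudomonas aeruginosa strain ATCC 15692, whole bacterial cells | quantity = final OD600 0.0000005 bacteria | medium = succinate M9 minimal growth medium, pH 7.0 | probe or stimulus = iron chelator EDDHA at 2 µM final | incubation = bacterial growth with compound for 24–30 h at 37 °C | signal = absorbance at 405 nm reflecting pyoverdine production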

Activity change, negative = inhibition, inactive:
N#CC(c1ccc(Cl)cc1)N1CCCC1 (stereo not drawn) -32.5%
N#Cc1cccc(C(C#N)c2ccc(F)cc2)n1 (stereo not drawn) -55.9% [at 42 µM]
COCCNC(C#N)c1ccc(Cl)cc1 (stereo not drawn) -5.05%
Clc1ccc(C(c2cccc(Cl)n2)c2nn[nH]n2)cc1 (stereo not drawn) 0.409%
CCCCC(C#N)c1ccccn1 (stereo not drawn) -2.51%
N#CC1c2ccc(Cl)cc2CCc2cccnc21 (stereo not drawn) -18.7%
N#CC(c1ccc(F)cc1)c1cccc(Cl)n1 (stereo not drawn) -11%
COCCOCCC(C#N)c1ccc(Cl)cc1 (stereo not drawn) -0.54%
CCCCC(C#N)c1ccc(Cl)cc1 (stereo not drawn) -27.5%
CCCCC(C#N)c1ccc(F)cn1 (stereo not drawn) -1%
N#CC(c1ccc(Cl)cc1)c1ccccn1 (stereo not drawn) -20.5%
CCCCC(C#N)c1ccc(F)cc1 (stereo not drawn) -7.51%
CN(C)CCCC(C#N)c1ccc(Cl)cc1 (stereo not drawn) -9.81%
COCCC(C#N)c1ccc(F)cc1 (stereo not drawn) -34.9%
CCCCC(C#N)c1ccc(Cl)cn1 (stereo not drawn) -3.36%
N#CC(c1ccc(C(F)(F)F)c(Cl)n1)c1ccccc1OC(F)(F)F (stereo not drawn) -11.5%
COCCC(C#N)c1ccc(Cl)cc1 (stereo not drawn) -9.4%
COCCOCCC(C#N)c1ccc(F)cc1 (stereo not drawn) -20.3%
